Measurements published in ChEMBL document CHEMBL1165965, “Synthesis and structure-activity relationships of 1,2,3,4-tetrahydropyrido[2,3-b]pyrazines as potent and selective inhibitors of the anaplastic lymphoma kinase” (Bioorg Med Chem, 2010).

Columns and labels:
[1] = target: Insulin receptor-related protein (Homo sapiens) (UniProt P14616); experiment: Inhibition of INSRR at 1 uM
How it was run: (§1)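 Single-concentration screen on the Ambit KINOMEscan platform, run against a panel of 250–400 kinases. Per-kinase inhibition was also summarized as S(90), the fraction of kinases inhibited by more than 90%.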

[2] = target: Protein-tyrosine kinase 2-beta (Homo sapiens) (UniProt Q14289); experiment: Inhibition of PYK2 at 1 uM; how it was run: as §1
[3] = target: T1, Serine/threonine-protein kinase 36 (Homo sapiens) (UniProt Q9NRP7); experiment: Inhibition of STK36 at 1 uM
T1 sequence (whole entry): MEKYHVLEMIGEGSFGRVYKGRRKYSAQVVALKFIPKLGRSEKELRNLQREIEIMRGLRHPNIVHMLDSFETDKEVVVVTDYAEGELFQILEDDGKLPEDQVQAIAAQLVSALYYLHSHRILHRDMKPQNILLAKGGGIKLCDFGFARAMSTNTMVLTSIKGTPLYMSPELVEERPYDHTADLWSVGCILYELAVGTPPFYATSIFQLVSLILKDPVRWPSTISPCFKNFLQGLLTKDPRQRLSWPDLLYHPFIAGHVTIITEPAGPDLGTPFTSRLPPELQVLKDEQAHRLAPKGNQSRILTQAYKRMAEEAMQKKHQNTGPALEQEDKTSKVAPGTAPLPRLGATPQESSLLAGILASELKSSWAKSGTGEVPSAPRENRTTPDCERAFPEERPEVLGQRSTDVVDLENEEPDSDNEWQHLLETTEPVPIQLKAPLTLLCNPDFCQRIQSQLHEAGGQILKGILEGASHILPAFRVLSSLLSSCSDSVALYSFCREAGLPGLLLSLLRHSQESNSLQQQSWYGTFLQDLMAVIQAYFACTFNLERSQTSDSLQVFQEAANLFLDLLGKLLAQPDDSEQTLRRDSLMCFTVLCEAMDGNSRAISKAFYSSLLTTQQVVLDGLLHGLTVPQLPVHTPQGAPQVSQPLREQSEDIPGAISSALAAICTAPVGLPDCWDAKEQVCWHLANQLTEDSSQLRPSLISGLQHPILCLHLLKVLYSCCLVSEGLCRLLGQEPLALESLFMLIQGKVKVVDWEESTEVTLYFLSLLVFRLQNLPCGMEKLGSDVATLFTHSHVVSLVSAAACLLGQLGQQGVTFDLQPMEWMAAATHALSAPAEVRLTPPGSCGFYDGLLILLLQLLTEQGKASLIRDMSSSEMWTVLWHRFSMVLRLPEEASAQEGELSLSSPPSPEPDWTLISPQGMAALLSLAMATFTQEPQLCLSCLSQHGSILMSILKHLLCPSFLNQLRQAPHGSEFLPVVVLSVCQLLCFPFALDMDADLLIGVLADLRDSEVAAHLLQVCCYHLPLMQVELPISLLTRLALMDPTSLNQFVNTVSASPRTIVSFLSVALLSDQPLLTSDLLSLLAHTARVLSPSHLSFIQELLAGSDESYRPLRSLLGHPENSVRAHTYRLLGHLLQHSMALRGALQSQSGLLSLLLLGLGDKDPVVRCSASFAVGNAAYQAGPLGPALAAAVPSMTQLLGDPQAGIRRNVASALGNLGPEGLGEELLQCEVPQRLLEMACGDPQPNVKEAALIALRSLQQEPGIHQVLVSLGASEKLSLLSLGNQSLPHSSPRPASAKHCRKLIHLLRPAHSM

[4] = target: Tyrosine-protein kinase ABL1 (Homo sapiens) (UniProt P00519); experiment: Inhibition of ABL1 at 1 uM
How it was run: (§2)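 Ambit KINOMEscan screen at a single concentration across a 250–400 kinase panel, recorded as percent inhibition. Selectivity was expressed as S(90), the fraction of kinases inhibited >90%.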

[5] = test system: Tyrosine-protein kinase ABL1 (Homo sapiens), P00519 [T315I]; experiment: Inhibition of ABL1 T315I mutant at 1 uM; how it was run: as §2
[6] = target: Protein-tyrosine kinase 6 (Homo sapiens) (UniProt Q13882); experiment: Inhibition of BRK at 1 uM; how it was run: as §2
[7] = target: Calcium/calmodulin-dependent protein kinase type 1G (Homo sapiens) (UniProt Q96NX5); experiment: Inhibition of CAMK1G at 1 uM; how it was run: as §2
[8] = target: T2, Serine/threonine-protein kinase 17B (Homo sapiens) (UniProt O94768); experiment: Inhibition of DRAK2 at 1 uM
T2 sequence (whole entry): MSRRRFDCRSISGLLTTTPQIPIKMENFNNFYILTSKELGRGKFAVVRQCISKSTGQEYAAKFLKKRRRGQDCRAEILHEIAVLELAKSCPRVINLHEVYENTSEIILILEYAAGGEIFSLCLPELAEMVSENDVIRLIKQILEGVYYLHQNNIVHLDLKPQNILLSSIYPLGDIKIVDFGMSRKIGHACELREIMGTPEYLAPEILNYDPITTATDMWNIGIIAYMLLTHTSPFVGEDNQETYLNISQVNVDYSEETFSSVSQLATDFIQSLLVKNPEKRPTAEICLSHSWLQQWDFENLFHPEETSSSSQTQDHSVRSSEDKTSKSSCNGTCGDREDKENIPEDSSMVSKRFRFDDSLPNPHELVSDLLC

Measured: inhibition

Sequence of Protein-tyrosine kinase 6 (Homo sapiens) (Q13882 whole entry, looked up): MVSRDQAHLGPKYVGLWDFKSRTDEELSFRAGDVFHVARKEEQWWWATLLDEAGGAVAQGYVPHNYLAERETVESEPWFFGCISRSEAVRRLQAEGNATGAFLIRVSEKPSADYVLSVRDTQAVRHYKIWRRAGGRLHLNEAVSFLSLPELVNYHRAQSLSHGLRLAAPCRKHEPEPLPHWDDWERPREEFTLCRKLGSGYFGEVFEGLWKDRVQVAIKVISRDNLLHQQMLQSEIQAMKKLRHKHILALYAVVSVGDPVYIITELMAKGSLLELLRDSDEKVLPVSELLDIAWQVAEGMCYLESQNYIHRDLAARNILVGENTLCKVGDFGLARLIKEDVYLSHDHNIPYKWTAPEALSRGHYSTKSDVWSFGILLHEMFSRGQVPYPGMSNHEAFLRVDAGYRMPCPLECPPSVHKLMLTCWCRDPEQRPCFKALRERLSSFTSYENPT
Sequence of Insulin receptor-related protein (Homo sapiens) (P14616 27-742 limits assumed): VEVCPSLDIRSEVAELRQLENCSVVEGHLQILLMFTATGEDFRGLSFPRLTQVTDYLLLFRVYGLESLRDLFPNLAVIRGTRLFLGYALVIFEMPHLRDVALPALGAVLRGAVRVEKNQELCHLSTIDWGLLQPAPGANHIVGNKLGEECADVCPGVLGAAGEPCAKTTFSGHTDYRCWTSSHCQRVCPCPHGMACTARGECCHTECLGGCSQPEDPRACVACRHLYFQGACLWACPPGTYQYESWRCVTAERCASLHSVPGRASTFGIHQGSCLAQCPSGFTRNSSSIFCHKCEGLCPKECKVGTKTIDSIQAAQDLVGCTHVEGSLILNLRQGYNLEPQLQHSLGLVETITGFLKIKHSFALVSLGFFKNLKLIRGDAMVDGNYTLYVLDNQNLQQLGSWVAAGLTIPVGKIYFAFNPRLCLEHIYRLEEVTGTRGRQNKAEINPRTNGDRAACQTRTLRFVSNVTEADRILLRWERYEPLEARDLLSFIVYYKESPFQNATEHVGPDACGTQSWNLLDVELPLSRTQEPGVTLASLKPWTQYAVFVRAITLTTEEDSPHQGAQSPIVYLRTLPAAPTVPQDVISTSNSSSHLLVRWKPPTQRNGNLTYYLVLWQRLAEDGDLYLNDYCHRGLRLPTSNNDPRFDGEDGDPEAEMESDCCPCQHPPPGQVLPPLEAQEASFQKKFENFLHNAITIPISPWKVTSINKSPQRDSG
Sequence of Insulin receptor-related protein (Homo sapiens) (P14616 747-1297 limits assumed): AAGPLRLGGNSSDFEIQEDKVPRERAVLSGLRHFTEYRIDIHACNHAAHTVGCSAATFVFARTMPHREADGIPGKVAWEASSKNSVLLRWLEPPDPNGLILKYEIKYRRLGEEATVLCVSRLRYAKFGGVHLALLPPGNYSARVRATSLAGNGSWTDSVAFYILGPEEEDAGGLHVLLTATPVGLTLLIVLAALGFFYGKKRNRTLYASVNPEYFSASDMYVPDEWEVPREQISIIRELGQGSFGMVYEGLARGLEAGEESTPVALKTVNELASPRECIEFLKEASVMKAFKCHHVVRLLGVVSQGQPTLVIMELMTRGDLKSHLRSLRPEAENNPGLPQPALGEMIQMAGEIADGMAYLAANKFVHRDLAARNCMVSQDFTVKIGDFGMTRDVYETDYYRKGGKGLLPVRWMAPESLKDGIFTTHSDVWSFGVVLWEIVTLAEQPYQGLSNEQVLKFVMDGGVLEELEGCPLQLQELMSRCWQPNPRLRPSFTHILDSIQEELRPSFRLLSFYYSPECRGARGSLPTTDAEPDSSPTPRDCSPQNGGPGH
Sequence of Calcium/calmodulin-dependent protein kinase type 1G (Homo sapiens) (Q96NX5 whole entry): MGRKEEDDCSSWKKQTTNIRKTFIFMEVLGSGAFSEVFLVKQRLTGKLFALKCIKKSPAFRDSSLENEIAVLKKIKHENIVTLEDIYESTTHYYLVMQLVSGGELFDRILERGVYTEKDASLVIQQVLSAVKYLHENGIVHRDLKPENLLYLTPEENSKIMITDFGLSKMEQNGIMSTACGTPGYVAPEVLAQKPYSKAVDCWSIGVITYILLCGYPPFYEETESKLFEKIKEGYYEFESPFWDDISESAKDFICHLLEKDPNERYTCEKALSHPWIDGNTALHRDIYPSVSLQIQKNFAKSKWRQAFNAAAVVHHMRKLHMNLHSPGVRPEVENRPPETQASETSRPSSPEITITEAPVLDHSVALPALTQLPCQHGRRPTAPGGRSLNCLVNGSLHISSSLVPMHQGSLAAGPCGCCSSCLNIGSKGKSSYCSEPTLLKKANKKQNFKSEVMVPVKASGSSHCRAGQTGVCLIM
Sequence of Protein-tyrosine kinase 2-beta (Homo sapiens) (Q14289 whole entry, looked up): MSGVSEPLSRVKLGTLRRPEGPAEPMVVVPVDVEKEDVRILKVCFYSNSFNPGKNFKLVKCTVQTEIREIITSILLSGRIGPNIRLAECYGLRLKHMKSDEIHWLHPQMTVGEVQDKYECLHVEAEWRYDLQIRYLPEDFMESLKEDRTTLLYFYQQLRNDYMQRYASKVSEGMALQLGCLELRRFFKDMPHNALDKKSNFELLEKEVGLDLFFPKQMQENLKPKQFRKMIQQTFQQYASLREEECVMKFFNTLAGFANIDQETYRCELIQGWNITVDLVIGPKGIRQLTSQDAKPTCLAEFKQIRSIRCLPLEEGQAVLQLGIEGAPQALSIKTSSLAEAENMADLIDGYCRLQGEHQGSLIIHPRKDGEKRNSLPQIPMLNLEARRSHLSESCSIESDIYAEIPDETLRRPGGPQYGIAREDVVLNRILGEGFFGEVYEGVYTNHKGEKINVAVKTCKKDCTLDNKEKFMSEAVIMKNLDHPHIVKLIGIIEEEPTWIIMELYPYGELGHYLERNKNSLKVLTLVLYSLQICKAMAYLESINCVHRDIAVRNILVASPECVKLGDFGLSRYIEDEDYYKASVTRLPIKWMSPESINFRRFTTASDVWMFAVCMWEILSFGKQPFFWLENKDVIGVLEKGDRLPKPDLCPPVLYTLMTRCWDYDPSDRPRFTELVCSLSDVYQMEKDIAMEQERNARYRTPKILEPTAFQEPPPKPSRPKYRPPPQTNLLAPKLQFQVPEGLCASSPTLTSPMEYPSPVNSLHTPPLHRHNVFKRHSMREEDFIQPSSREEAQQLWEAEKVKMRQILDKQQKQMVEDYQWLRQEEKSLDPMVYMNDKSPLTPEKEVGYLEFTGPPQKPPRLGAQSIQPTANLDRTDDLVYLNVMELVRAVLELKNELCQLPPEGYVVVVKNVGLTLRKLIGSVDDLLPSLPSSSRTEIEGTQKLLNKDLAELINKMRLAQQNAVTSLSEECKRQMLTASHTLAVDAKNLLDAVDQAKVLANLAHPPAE

CN1CCN(c2ccc(-c3cnc4c(c3)N(Cc3cc(Cl)ccc3Cl)CCN4)cn2)CC1
< 50%: all assays above

CN1CCN(c2ccc(-c3cnc4c(c3)N(Cc3cc(Cl)ccc3C(F)(F)F)CCN4)cn2)CC1
71%: [2]
< 50%: all other assays above

CN1CCN(c2ccc(-c3cnc4c(c3)N(Cc3c(F)ccc(F)c3Cl)CCN4)cn2)CC1
95%: [5]
84%: [4]
< 50%: all other assays above

O=C(c1ccc(-c2cnc3c(c2)N(Cc2cc(Cl)ccc2C(F)(F)F)CCN3)cc1)N1CCC(N2CCCC2)CC1
< 50%: [1] | [4] | [6] | [7]
90.8%: [2]
83.2%: [5]

COC1CCN(C(=O)c2ccc(-c3cnc4c(c3)N(Cc3cc(Cl)ccc3C(F)(F)F)CCN4)cc2)CC1
68%: [2]
not listed: [3] | [8]
< 50%: all other assays above

FC(F)(F)c1ccc(Cl)cc1CN1CCNc2ncc(-c3ccnc(N4CCNCC4)c3)cc21
87%: [2]
< 50%: all other assays above

CN1CCN(c2ccc(-c3cnc4c(c3)N(Cc3cc(F)ccc3F)CCN4)cn2)CC1
80.4%: [5]
59%: [4]
< 50%: all other assays above

O=C(c1ccc(-c2cnc3c(c2)N(Cc2cc(Cl)ccc2C(F)(F)F)CCN3)cc1)N1CCCCC1
not listed: [3] | [8]
< 50%: all other assays above

CC(=O)N1CCN(c2cc(-c3cnc4c(c3)N(Cc3cc(Cl)ccc3C(F)(F)F)CCN4)ccn2)CC1
84%: [2]
< 50%: all other assays above

O=C(O)c1ccc(-c2cnc3c(c2)N(Cc2cc(Cl)ccc2C(F)(F)F)CCN3)cc1
< 50%: [1] | [2] | [4] | [6] | [7]
